From ChEMBL document CHEMBL3792308, “Synthesis and Evaluation of 2,6-Modified Purine 2'-C-Methyl Ribonucleosides as Inhibitors of HCV Replication” (ACS Med Chem Lett, 2016)
Calls of active or inactive are those of the source. The rule behind the calls is not given here.

Columns and labels:
[1] = Inhibition of host RNA polymerase 2 (unknown origin); set-up: species or system Homo sapiens
How it was run: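 Host RNA polymerase II inhibition assay with the nucleoside triphosphate tested at concentrations up to 100 μM. α-Amanitin was included as the positive control.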

[2] = Cytotoxicity against African green monkey Vero cells after 3 days by hemocytometry; type: cell-based; details: chlorocebus sabaeus
[3] = Drug metabolism in human HuH7 cells assessed as nucleoside triphosphate derivative formation at 50 uM after 4 hrs by LC-MS/MS analysis; type: ADME, cell-based; details: huh-7, 4 h
How it was run: (§1)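 Huh7 cells incubated with 50 μM compound for 4 h at 37 °C, then washed with phosphate-buffered saline. Intracellular metabolites extracted with 70% ice-cold methanol in water and identified by LC–MS/MS, with nucleoside mono-, di- and triphosphate levels quantified.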

[4] = Cytotoxicity against human PBMC after 6 days by trypan blue exclusion assay; type: cell-based; details: PBMC (peripheral blood mononuclear cells)
[5] = Drug metabolism in human HuH7 cells assessed as formation of ((2R,3R,4R,5R)-5-(6-amino-2-fluoro-9H-purin-9-yl)-3,4-dihydroxy-4-methyltetrahydrofuran-2-yl)methyl tetrahydro triphosphate at 50 uM after 4 hrs by LC-MS/MS analysis; type: ADME, cell-based; details: huh-7, 4 h; how it was run: as §1
[6] = Drug metabolism in human HuH7 cells assessed as nucleoside monophosphate derivative formation at 50 uM after 4 hrs by LC-MS/MS analysis; type: ADME, cell-based; details: huh-7, 4 h; how it was run: as §1
[7] = Drug metabolism in human HuH7 cells assessed as nucleoside diphosphate derivative formation at 50 uM after 4 hrs by LC-MS/MS analysis; type: ADME, cell-based; details: huh-7, 4 h; how it was run: as §1
Hepatitis C virus = assay: Antiviral activity against HCV infected in HuH7 Clone B cells assessed as inhibition of viral replication after 5 days by RT-PCR method; type: functional, organism-based, Hepacivirus hominis; details: 120 h
How it was run: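 Huh7 cells carrying a subgenomic HCV replicon; HCV RNA extracted and amplified to measure replication inhibition. Tested up to 10 μM, and EC50 and EC90 are reported.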

[8] = Cytotoxicity against human CEM cells after 6 days by trypan blue exclusion assay; type: cell-based; details: CEM (CCRF-CEM) cells
[9] = Cytotoxicity against human HuH7 cells infected with HCV assessed as reduction in cellular rRNA level after 96 hrs by qRT-PCR analysis; type: cell-based, Huh-7
How it was run: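 Huh7 toxicity was read in the same wells as the replicon assay, by extracting and amplifying cellular rRNA alongside HCV RNA.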

[10] = Drug metabolism in human HuH7 cells assessed as 2'-beta-C-methylguanosine-5'-triphosphate formation at 50 uM after 4 hrs by LC-MS/MS analysis; type: ADME, cell-based; details: huh-7, 4 h; how it was run: as §1
[11] = target: DNA-directed RNA polymerase, mitochondrial (Homo sapiens) (UniProt O00411); assay: Activity at human mitochondrial RNA polymerase assessed as compound incorporation into RNA up to 100 uM relative to ATP
How it was run: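 Human mitochondrial RNA polymerase (POLRMT) incorporation of nucleoside triphosphate, tested up to 100 μM and expressed as percent incorporation normalized to ATP.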

[12] = Inhibition of HCV C-terminal his-tagged NS5B delta21 RNA dependent RNA polymerase assessed as inhibition of full-length 20mer RNA product formation after 120 mins by PAGE method in presence of 32P-radiolabeled GpG primer; set-up: species or system Hepacivirus hominis
How it was run: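 HCV NS5B polymerase RNA synthesis on a 20mer RNA template, run with increasing triphosphate concentrations up to 100 μM. Products resolved to follow incorporation and pausing sites opposite template uridines.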

[13] = Drug level in human HuH7 cells treated with Ethyl((((2R,3R,4R,5R)-5-(6-amino-2-fluoro-9H-purin-9-yl)-3,4-dihydroxy-4-methyltetrahydrofuran-2-yl)methoxy)(phenoxy)phosphoryl)-L-alaninate at 50 uM after 4 hrs by LC-MS/MS analysis; type: ADME, cell-based; details: huh-7, 4 h; how it was run: as §1
Homo sapiens = species: Homo sapiens; assay: Inhibition of host RNA polymerase 2 (unknown origin) up to 100 uM
How it was run: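 Host RNA polymerase II was tested with nucleoside triphosphate up to 100 μM. α-Amanitin served as the positive control.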

[14] = Drug level in human HuH7 cells treated with (2R,3R,4R,5R)-2-(6-amino-2-fluoro-9H-purin-9-yl)-5-(hydroxymethyl)-3-methyltetrahydrofuran-3,4-diol at 50 uM after 4 hrs by LC-MS/MS analysis; type: ADME, cell-based; details: huh-7, 4 h; how it was run: as §1
[15] = Drug level in human HuH7 cells treated with 2-Amino-6-[N-(t-butyloxycarbonyl)aminoxy]-9H-(2'-C-methyl-beta-D-ribofuranosyl)-purine at 50 uM after 4 hrs by LC-MS/MS analysis; type: ADME, cell-based; details: huh-7, 4 h; how it was run: as §1
[16] = Drug level in human HuH7 cells treated with Ethyl((((2R,3S,4R,5R)-5-(2-amino-6-(((tert-butoxycarbonyl)amino)oxy)-9H-purin-9-yl)-3,4-dihydroxy-4-methyltetrahydrofuran-2-yl)methoxy)(phenoxy)phosphoryl)-Lalaninate at 50 uM after 4 hrs by LC-MS/MS analysis; type: ADME, cell-based; details: huh-7, 4 h; how it was run: as §1

Chain of DNA-directed RNA polymerase, mitochondrial (Homo sapiens) (O00411 whole entry): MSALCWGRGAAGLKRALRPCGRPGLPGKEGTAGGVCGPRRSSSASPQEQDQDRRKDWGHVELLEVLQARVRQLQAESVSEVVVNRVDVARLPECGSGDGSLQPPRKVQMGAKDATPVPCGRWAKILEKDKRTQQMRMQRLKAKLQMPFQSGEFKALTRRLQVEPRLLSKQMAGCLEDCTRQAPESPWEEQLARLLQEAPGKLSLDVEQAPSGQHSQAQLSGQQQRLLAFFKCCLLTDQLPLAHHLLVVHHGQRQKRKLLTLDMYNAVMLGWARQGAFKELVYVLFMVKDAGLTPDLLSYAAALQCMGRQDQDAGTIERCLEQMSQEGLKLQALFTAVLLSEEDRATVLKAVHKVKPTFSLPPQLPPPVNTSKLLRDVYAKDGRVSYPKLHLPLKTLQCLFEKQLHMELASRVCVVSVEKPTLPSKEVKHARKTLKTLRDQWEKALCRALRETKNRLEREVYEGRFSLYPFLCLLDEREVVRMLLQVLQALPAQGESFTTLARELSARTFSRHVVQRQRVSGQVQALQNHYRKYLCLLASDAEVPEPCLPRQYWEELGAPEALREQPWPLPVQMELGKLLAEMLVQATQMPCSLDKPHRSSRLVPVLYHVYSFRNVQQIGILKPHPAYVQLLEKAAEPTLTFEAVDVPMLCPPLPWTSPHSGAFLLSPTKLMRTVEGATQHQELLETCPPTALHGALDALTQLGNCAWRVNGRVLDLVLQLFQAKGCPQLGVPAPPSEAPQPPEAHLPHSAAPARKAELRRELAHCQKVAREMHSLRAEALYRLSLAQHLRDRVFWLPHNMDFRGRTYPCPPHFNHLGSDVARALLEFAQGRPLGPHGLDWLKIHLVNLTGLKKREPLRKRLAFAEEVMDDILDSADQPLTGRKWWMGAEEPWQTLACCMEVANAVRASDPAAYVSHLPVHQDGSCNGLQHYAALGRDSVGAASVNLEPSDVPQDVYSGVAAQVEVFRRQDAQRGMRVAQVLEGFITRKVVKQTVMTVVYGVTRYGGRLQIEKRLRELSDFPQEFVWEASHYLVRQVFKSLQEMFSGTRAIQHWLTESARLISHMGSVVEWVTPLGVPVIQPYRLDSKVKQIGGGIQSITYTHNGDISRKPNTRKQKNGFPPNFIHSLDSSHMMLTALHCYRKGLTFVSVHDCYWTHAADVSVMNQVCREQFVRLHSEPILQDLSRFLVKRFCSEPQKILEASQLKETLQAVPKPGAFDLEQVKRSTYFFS

Structure (SMILES) | CC50 at 72 h [2] [µM] | CC50 at 144 h [4] [µM] | EC50 (Hepatitis C virus) [µM] | EC90 (Hepatitis C virus) [µM] | CC50 at 144 h [8] [µM] | CC50 at 96 h [9] [µM] | also measured
CC[C@H](C)[C@@H]1NC(=O)CNC(=O)[C@@H]2Cc3c([nH]c4cc(O)ccc34)[S+]([O-])C[C@H](NC(=O)CNC1=O)C(=O)N[C@@H](CC(N)=O)C(=O)N1C[C@H](O)C[C@H]1C(=O)N[C@@H]([C@@H](C)[C@@H](O)CO)C(=O)N2 (some centres undefined) |  |  |  |  |  |  | IC50 [1]: 0.0025 µM
CCOC(=O)[C@H](C)NP(=O)(OC[C@H]1O[C@@H](n2cnc3c(N)nc(F)nc32)[C@](C)(O)[C@@H]1O)Oc1ccccc1 (some centres undefined) | > 100 | > 100 | 2.7 | 8.3 | > 100 | > 10 | Drug metabolism [3]: metabolite_detected; Drug metabolism [5]: metabolite_detected; Drug metabolism [6]: metabolite_detected; Drug metabolism [7]: metabolite_detected
C[C@@]1(O)[C@H](O)[C@@H](CO)O[C@H]1n1cnc2c(N)nc(F)nc21 | > 100 | > 100 | > 10 | > 10 | > 100 | > 10 | Drug metabolism [5]: metabolite_detected
CC(C)(C)OC(=O)NOc1nc(N)nc2c1ncn2[C@@H]1O[C@H](CO)[C@@H](O)[C@@]1(C)O | > 100 | > 100 | 0.9 | 8.4 | > 100 | > 10 | Drug metabolism [10]: metabolite_detected
C[C@@]1(O)[C@H](O)[C@@H](COP(=O)(O)OP(=O)(O)OP(=O)(O)O)O[C@H]1n1cnc2c(N)nc(F)nc21 |  |  |  |  |  |  | Activity [11]: 11%; Ki [12]: 32 µM; Drug metabolism [13]: metabolite_detected; inhibition (Homo sapiens): inactive; Drug metabolism [14]: metabolite_detected
C[C@@]1(O)[C@H](O)[C@@H](COP(=O)(O)OP(=O)(O)OP(=O)(O)O)O[C@H]1n1cnc2c(=O)[nH]c(N)nc21 [INX-09114] |  |  |  |  |  |  | Drug metabolism [15]: metabolite_detected; Drug metabolism [16]: metabolite_detected
CCOC(=O)[C@H](C)NP(=O)(OC[C@H]1O[C@@H](n2cnc3c(ONC(=O)OC(C)(C)C)nc(N)nc32)[C@](C)(O)[C@@H]1O)Oc1ccccc1 (some centres undefined) | > 100 | > 100 | 0.3 | 0.9 | 39 | > 10 | Drug metabolism [10]: metabolite_detected
